# Screening data: PubChem BioAssay, several laboratories
# Jurkat viability = cytotoxicity toward Jurkat T cells, primary screen, cytotoxicity control, cell-based, Jurkat E6.1, 60K MLSMR library; Jurkat E6.1 viability, ATP luminescence, 48 h; inhibition, % at 4 µM; 56,000 compounds, 1.2% hits; AID 463, 2006;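 active means inhibition above the mean inhibition of all tested compounds plus 3 SD, cut at about 28% in these data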
# Fibroblast inh = antiproliferative effect on LL 47 fibroblasts – human, LL 47 cells, CellTiter-Glo luminescence, primary screen; LL 47 human lung fibroblast viability, ATP luminescence; hits give low values; viability, % at 10 µM; 85,000 compounds, 1.1% hits;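 active means viability at or below 50% in the single dose screen; inactive means viability above 50%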;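 further: compound exposure lasted 72 h before the ATP readout; 100% = median luminescence of untreated cell-only wells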
#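 Material: human lung fibroblast line LL 47, low passage; Evaluation: viability percentage against median untreated-cell control; Buffer or medium: 15% FBS in IMEM; Incubation: 72 h compound exposure at 37 °C after overnight plating; Dosing: 0.1% DMSO in all compound wells; Measured by: CellTiter-Glo luminescence.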
# HUVEC prolif 384 = inhibitors of HUVEC proliferation, primary screen, cell-based, 384-well; CellTiter-Glo luminescence, 72 h; hits give low values; viability, % at 10 µM (by protocol); 86,000 compounds, 1.1% hits; AID 648, 2007;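 active means viability at or below 30%; inactive means viability above 30%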;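 further: 100% = median luminescence of DMSO-only cell control wells on each plate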
# H69AR inhibit = proliferation blockers of H69AR lung cancer cells, primary screen, cell-based, human, 86K library. H69AR lung tumor viability, ATP luminescence, 72 h; hits give low values. viability, % at 10 µM. 85,000 compounds, 6% hits;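 active means viability at or below 40%; inactive means viability above 40%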;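 further: multidrug resistant small cell line overexpressing MRP-1 efflux transporter; 100% = mean luminescence of untreated control wells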
# The depositor's hits bear a star; nt = no result shown. Compounds with a hit are over-represented: about 6.6% of the library has one in this group of screens.
SMILES,Jurkat viability,Fibroblast inh,HUVEC prolif 384,H69AR inhibit
CCOC(=O)c1ccccc1NC(=O)COC,nt,89.1,89.9,92.1
O=C(CC1(O)C(=O)N(Cc2ccccc2Cl)c2ccccc21)c1ccco1 (centres undefined),-0.6,95.5,68.2,14.6*
COc1ccc(NC(=S)NC(NC(=O)c2cccc(C)c2)C(Cl)(Cl)Cl)c([N+](=O)[O-])c1 (centres undefined),nt,98.0,81.4,84.1
Cc1c(C(=O)NC2CCCc3ccccc32)oc2ccc(S(=O)(=O)N3CCOCC3)cc12 (centres undefined),nt,79.5,68.1,37.7*
O=C(COc1ccccc1)NCC(c1cccs1)N1CCOCC1 (centres undefined),nt,103.4,93.7,92.1
CC(CN1CCOCC1)OC(=O)c1ccc(Br)cc1 (centres undefined),-1.1,6.3*,48.5,0.6*
c1csc(-c2csc3nc(CN4CCOCC4)nc(NCc4ccc5c(c4)OCO5)c23)c1,7.0,76.9,79.3,56.4
CCOC(=O)c1ccc(Oc2cc(C)nc(SC)n2)cc1,75.1*,80.2,62.4,22.4*
Cc1ccc2[nH]c3c(c2c1)CCCC3=O,nt,87.4,27.2*,89.1
COc1ccc(-c2nnc(Nc3nc4c(OC)cccc4s3)o2)c(OC)c1,29.5,50.2,20.4*,33.5*
CCOC(=O)C1CCN(CC(=O)Nc2c(C(=O)OC)[nH]c3ccc(Cl)cc23)CC1,44.1*,97.6,92.1,42.4
CCOC(=O)c1c(NC(=O)c2ccc(Cl)s2)sc(C)c1C,-6.7,100.1,76.1,32.6*
c1coc(CNc2nc(N3CCCCC3)nc3ccccc23)c1,2.0,81.3,55.8,5.3*
CCCCn1c(CCC)nc([N+](=O)[O-])c1Sc1ccc(Cl)cn1,nt,72.0,77.1,2.4*
Cc1nc(NC(=O)CSc2ccccc2N)sc1C,0.7,91.9,79.5,92.5
COc1cc(OC)cc(-c2nc3cc(C)ccc3o2)c1,2.9,69.7,65.0,31.2*
O=C(O)c1nn(-c2ccccc2)nc1-c1nn(-c2ccccc2)nc1C(=O)O,3.2,nt,96.7,95.6
Cc1oc(-c2ccccc2Cl)nc1CSCC(=O)NC1CCCC1,nt,91.1,104.5,98.8
Fc1cccc(Cl)c1Cn1nnc(-c2ccc3c(c2)OCO3)n1,-2.1,97.9,95.3,84.9
O=C(Nc1ccccc1Oc1ccccc1)C1CC1,-3.0,103.1,98.3,103.3
O=S(=O)(NC1CC1)c1ccc(S(=O)(=O)N2CCN3CCCC3C2)cc1 (centres undefined),0.4,109.4,111.1,95.1
Cc1sc2nc(SCC(=O)c3cc(C)n(CC4CCCO4)c3C)n(C(C)C)c(=O)c2c1C (centres undefined),2.1,91.4,77.4,48.8
Cc1cc(=O)n2[nH]cc(C(=O)O)c2n1,nt,102.4,97.4,94.6
CCOC(=O)C1CCN(CC(=O)Nc2c(C(=O)OC)[nH]c3ccccc23)CC1,10.0,101.7,102.9,1.9*
CCCCCCCn1c(=N)n(CC(=O)c2ccco2)c2ccccc21,nt,64.6,43.2,24.2*
SMILES,Jurkat viability,Fibroblast inh,HUVEC prolif 384,H69AR inhibit
Cc1cc(C)n(-c2nc3c(c(=O)[nH]c(=O)n3C)n2C(C)C)n1,-10.2,106.9,106.3,105.3
CCOC(=O)CN1C(=O)C(O)(CC(=O)c2ccco2)c2ccccc21 (centres undefined),3.3,100.5,107.5,25.7*
CCCc1cc(C(=O)Nc2c(C)n(C)n(-c3ccccc3)c2=O)no1,nt,97.1,106.9,96.5
COc1ccc(CNC(=O)c2cc3c(=O)n4ccccc4nc3n(Cc3cccnc3)c2=N)cc1,11.3,91.1,87.6,26.8*
CCOC(=O)C1=C(C)Nc2ncnn2C1/C=C/c1ccccc1 (centres undefined),19.1,75.0,81.3,22.6*
CCOc1ccc2oc(-c3ccccc3)c(C(=O)N3CCN(CCO)CC3)c2c1,-1.7,88.0,67.6,91.2
CC1=CC(=O)C(C(C)C)=C/C1=N/OC(=O)c1cccc([N+](=O)[O-])c1,nt,86.5,104.1,32.6*
NC(=O)c1c(NC(=O)c2ccccc2)sc2c1CCc1ccccc1-2,nt,67.5,80.2,25.6*
Cc1ccsc1C=Nc1ccc(O)cc1,47.8*,90.6,80.5,72.3
CCCCCn1c2nc3ccccc3nc2c2c(=O)n(CC3CCCO3)c(C)nc21 (centres undefined),1.6,101.5,87.4,43.5
CCc1ccc(OCC(=O)N2CCN=C2c2ccccc2)cc1,nt,102.2,107.3,105.1
Cc1ccc2c(Cl)cc(Cl)c(OCC(=O)NCc3ccco3)c2n1,nt,87.1,82.9,51.7
CN(C)c1nc(N)nc(CSc2nc3cc(Cl)ccc3o2)n1,0.0,94.2,118.3,83.0
COc1ccc(CC(=O)Nc2ccc(OC)c(NC(=O)c3ccco3)c2)cc1,-6.8,118.0,104.2,73.6
CCOc1cc(/C=C(\C#N)c2[nH]nc(N)c2C#N)ccc1O,nt,81.6,63.8,36.6*
Cc1ccc2nc(NC(=O)C3CCCN(S(=O)(=O)c4cnc[nH]4)C3)sc2c1 (centres undefined),-1.8,89.8,99.3,83.8
COC(=O)c1cccc(Cn2c(Cl)c(/C=N/NC(=O)c3ccccc3Cl)sc2=O)c1,nt,97.1,79.2,31.5*
CCOC(=O)c1ccc(Cn2c(-c3ccccc3)nnc2-c2ccccc2)o1,-2.5,90.5,97.2,32.5*
COC(=O)c1ccc(Oc2cc(C)nc(-n3nc(C)cc3C)n2)cc1,99.9*,nt,nt,nt
Cc1ccc2[nH]c3c(c2c1)CCC3=O,-4.3,106.2,32.0,95.6
COc1cc(C(=O)Nc2cc(-c3nc4cc(C)ccc4o3)ccc2C)cc(OC)c1OC,0.2,57.6,42.8,30.4*
O=C(Cn1cnc2sc(-c3ccccc3)cc2c1=O)NCCc1ccccc1,nt,68.8,39.2,26.2*
COc1ccc(N2CCN(C(CNS(=O)(=O)c3cc(F)ccc3F)c3cccnc3)CC2)cc1 (centres undefined),nt,97.4,105.3,88.5
CCOC(=O)c1sc(=NC(=O)c2cc(OC)c(OC)c(OC)c2)n(C)c1C,-1.3,97.4,92.3,11.1*
Fc1ccccc1Cn1nnc2c(-n3ccnc3)ncnc21,-1.7,90.8,107.0,90.4
Cc1cc(=O)oc2cc(OCC(=O)N3c4ccccc4CC3C)ccc12 (centres undefined),72.0*,62.0,56.9,23.6*
CCOP(=O)(OCC)C(C#N)=C1SCN(c2ccccc2)CS1,nt,89.4,84.8,94.2
O=C(CSc1nnc(Cn2nnc3ccccc32)o1)N(Cc1ccc(F)cc1)c1ccccc1,97.8*,90.2,81.1,71.9
O=C(CNC(=O)c1ccco1)OCC(=O)c1ccc2ccccc2c1,nt,106.5,101.8,97.0
C=CCn1c(N(C)C)nc2c1c(=O)[nH]c(=O)n2C,-5.4,nt,nt,nt
